This is an account of results in ChEMBL document CHEMBL4052597, “Symmetrically Substituted Xanthone Amphiphiles Combat Gram-Positive Bacterial Resistance with Enhanced Membrane Selectivity” (J Med Chem, 2017).

Assay type in all cases: functional
In assay [1] the test system is Staphylococcus aureus. Briefly: Antibacterial activity against methicillin-resistant Staphylococcus aureus DM 21455 after 24 hrs by two fold dilution assay. Conditions: DM 21455, 24 h. The gist of the method: (§1)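 CLSI broth macrodilution in cation-adjusted Mueller-Hinton broth. Compounds were dissolved in DMF and diluted in PBS to a 1000 µg/mL stock, then serially 2-fold diluted in CA-MHB. The inoculum came from colonies on 18-20 h TSA plates (direct colony suspension), adjusted to ~5×10^5 CFU/mL. Incubation was 24 h at 35 °C. MIC is the lowest concentration with no visible growth versus control. Biological replicates.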

For assay [2], the system named is Staphylococcus aureus. The assay can be described thus: Antibacterial activity against methicillin-resistant Staphylococcus aureus DM 9808R after 24 hrs by two fold dilution assay. The gist of the method: as §1
Assay [3] has as its system Bacillus cereus. The assay can be described thus: Antibacterial activity against Bacillus cereus ATCC 11778 after 24 hrs by two fold dilution assay. Conditions: ATCC 11778, 24 h. The gist of the method: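 Broth macro-dilution per CLSI in cation-adjusted Mueller-Hinton broth; compounds dissolved in DMF, diluted in PBS to 1000 µg/mL stock, then serial 2-fold dilutions in CA-MHB in tubes. Inoculum from 18-20 h TSA colonies (direct colony suspension), adjusted to about 5× 10^5 CFU/mL. MIC read after 24 h at 35 °C as lowest concentration with no visible growth; biological replicates.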

Assay [4] concerns Staphylococcus aureus. Briefly: Antibacterial activity against Staphylococcus aureus DM 4001R after 24 hrs by two fold dilution assay. The gist of the method: as §1
Assay [5] concerns Staphylococcus aureus. The assay can be described thus: Ratio of MIC for Staphylococcus aureus ATCC 29213 after and before 15 serial passages.
In assay [6] the test system is Staphylococcus aureus. The assay can be described thus: Antibacterial activity against Staphylococcus aureus ATCC 29213 infected in C57BL6 mouse cornea assessed as decrease in number of viable bacteria at 0.5% administered topically at 2 hrs interval for 4 times starting on day 1 post infection measured post last dose relative to control.

Each structure is given as a SMILES string. In brackets after ≈: the same amount, converted by molar mass. A value given as a limit tells only on which side of the number the result lay.

For the compound `CCN(CC)CCCNC(=O)COc1cc(OCC=C(C)C)cc2oc3cc(OCC=C(C)C)cc(OCC(=O)NCCCN(CC)CC)c3c(=O)c12`, the MIC in assay [1] was determined as 6.25 µg/mL (≈ 8.48 µM); in assay [2], 12.5 µg/mL (≈ 17 µM); in assay [3], 25 µg/mL (≈ 33.9 µM); in assay [4], 6.25 µg/mL (≈ 8.48 µM).

Turning to `CCCOc1cc(OCC(=O)N[C@@H](CCCNC(=N)N)C(=O)OC)c2c(=O)c3c(OCC(=O)N[C@@H](CCCNC(=N)N)C(=O)OC)cc(OCCC)cc3oc2c1`, the MIC in assay [1] stood at 12.5 µg/mL (≈ 15.6 µM); in assay [2], 12.5 µg/mL (≈ 15.6 µM); in assay [3] it was 25 µg/mL (≈ 31.2 µM); in assay [4], 12.5 µg/mL (≈ 15.6 µM).

Regarding `CC(C)=CCOc1cc(OCC(=O)NCCCN(C)C)c2c(=O)c3c(OCC(=O)NCCCN(C)C)cc(OCC=C(C)C)cc3oc2c1`, the MIC in assay [1] amounted to 6.25 µg/mL (≈ 9.18 µM); in assay [2], 12.5 µg/mL (≈ 18.4 µM); in assay [3], 12.5 µg/mL (≈ 18.4 µM); in assay [4], 6.25 µg/mL (≈ 9.18 µM).

Consider `COC(=O)[C@H](CCCNC(=N)N)NC(=O)COc1cc(OCC(=O)N[C@@H](CCCNC(=N)N)C(=O)OC)c2c(=O)c3c(OCC(=O)N[C@@H](CCCNC(=N)N)C(=O)OC)cc(OCC=C(C)C)cc3oc2c1`, for which the MIC in assay [1], in assay [2], in assay [3] and in assay [4] was 50 µg/mL (≈ 49.4 µM) in each case.

Take `COC(=O)[C@H](CCCNC(=N)N)NC(=O)COc1cc(OC/C=C(\C)CCC=C(C)C)cc2oc3cc(OC/C=C(\C)CCC=C(C)C)cc(OCC(=O)N[C@@H](CCCNC(=N)N)C(=O)OC)c3c(=O)c12`: the MIC in assay [1] is more than 50 µg/mL; in assay [2] it was 50 µg/mL (≈ 50.5 µM); in assay [3] it was more than 50 µg/mL; in assay [4], 25 µg/mL (≈ 25.3 µM).

Consider `CCn1cc(C(=O)O)c(=O)c2cc(F)c(N3CCNCC3)cc21` [NORFLOXACIN], for which the Ratio in assay [5] stood at 128.

`C[C@H]1COc2c(N3CCN(C)CC3)c(F)cc3c(=O)c(C(=O)O)cn1c23.C[C@H]1COc2c(N3CCN(C)CC3)c(F)cc3c(=O)c(C(=O)O)cn1c23.O` [LEVOFLOXACIN]: the Activity in assay [6] stood at 99.2%.
